The Ki is the equilibrium dissociation constant of an inhibitor or competing ligand from its target. Lower therefore signals a stronger hold on the target.

SMILES strings stand for the structures.

Nine molecules from ChEMBL document CHEMBL1131023, “Identification of a dihydropyridine as a potent alpha1a adrenoceptor-selective antagonist that inhibits phenylephrine-induced contraction of the human prostate” (J Med Chem, 1998) can be followed below.

Assay [1] concerns the target T1, Alpha-2C adrenergic receptor (Homo sapiens, UniProt P18825).
T1 sequence (P18825 whole entry): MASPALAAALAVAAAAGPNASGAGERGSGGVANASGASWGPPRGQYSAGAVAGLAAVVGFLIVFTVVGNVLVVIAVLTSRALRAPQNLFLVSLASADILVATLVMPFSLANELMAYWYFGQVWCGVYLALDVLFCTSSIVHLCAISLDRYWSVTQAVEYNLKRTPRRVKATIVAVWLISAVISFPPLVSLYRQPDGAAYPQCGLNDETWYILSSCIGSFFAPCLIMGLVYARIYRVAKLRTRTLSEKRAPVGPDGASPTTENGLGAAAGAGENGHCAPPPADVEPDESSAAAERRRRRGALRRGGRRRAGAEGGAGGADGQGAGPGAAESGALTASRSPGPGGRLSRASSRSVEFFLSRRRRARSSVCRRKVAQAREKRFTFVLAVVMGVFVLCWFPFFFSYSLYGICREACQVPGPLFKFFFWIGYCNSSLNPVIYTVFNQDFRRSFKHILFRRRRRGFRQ
The experiment in a line: Binding affinity assayed by displacement of [3H]rauwolscine from human alpha-2C adrenergic receptor. The method, boiled down: (§1)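 Radioligand displacement binding at the cloned receptor, incubated for 30 min.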
In general terms: In a radioligand displacement assay an active substance lowers the binding of a labelled ligand.

The target in assay [2] is T2, Alpha-2B adrenergic receptor (Homo sapiens, UniProt P18089).
T2 sequence (P18089 whole entry): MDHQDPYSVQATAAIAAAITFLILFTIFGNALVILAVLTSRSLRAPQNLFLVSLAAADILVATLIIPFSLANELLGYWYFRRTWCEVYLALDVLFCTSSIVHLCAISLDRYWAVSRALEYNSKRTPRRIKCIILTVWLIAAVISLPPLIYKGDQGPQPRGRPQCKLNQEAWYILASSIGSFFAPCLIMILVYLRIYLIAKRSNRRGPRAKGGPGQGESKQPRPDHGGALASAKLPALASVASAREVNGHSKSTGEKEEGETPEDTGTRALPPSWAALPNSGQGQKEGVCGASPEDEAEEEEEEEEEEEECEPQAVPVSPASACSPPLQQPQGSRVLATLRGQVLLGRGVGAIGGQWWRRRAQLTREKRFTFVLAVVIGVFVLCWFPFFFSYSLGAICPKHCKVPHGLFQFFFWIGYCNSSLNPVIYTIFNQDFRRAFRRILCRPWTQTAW
The experiment in a line: Binding affinity determined by displacement of [3H]rauwolscine from alpha-2B adrenergic receptor.

The target of assay [3] is T3, Alpha-2A adrenergic receptor (Homo sapiens, UniProt P08913).
T3 sequence (P08913 whole entry): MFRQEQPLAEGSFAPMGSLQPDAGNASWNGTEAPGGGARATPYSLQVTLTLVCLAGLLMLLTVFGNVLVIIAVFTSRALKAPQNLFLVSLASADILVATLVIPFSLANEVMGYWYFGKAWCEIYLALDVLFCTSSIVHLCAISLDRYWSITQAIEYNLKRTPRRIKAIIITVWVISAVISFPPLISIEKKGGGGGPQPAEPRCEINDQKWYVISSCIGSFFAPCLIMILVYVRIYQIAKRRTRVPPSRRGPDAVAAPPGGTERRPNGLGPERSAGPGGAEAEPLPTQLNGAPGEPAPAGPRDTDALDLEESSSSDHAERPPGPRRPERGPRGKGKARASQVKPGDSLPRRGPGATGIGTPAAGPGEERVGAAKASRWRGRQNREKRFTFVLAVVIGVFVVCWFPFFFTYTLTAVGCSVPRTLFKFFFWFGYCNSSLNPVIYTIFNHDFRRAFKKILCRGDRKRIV
The assay can be described thus: Binding affinity determined by displacement of [3H]rauwolscine from alpha-2A adrenergic receptor. Summed up: as §1

The target in assay [4] is T4, Alpha-1B adrenergic receptor (Homo sapiens, UniProt P35368).
T4 sequence (P35368 whole entry): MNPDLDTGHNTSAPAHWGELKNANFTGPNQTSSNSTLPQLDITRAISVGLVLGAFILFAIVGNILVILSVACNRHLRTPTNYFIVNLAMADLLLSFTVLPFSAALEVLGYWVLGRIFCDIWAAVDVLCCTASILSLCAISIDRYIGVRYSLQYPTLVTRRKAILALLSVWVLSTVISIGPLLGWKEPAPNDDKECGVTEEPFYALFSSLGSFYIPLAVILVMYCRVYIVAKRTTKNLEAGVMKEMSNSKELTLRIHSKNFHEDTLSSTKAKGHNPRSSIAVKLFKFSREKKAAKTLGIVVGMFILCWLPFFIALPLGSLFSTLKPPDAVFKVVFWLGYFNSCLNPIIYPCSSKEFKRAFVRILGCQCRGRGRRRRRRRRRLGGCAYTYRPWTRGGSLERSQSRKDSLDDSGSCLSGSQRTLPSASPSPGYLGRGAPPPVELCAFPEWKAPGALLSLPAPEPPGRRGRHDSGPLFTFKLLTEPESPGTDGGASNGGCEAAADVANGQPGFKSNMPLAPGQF
The experiment in a line: Binding affinity determined by displacement of [3H]prazosin from alpha-1B adrenergic receptor.

Assay [5] concerns the target T5, Alpha-1A adrenergic receptor (Homo sapiens, UniProt P35348).
T5 sequence (P35348 whole entry): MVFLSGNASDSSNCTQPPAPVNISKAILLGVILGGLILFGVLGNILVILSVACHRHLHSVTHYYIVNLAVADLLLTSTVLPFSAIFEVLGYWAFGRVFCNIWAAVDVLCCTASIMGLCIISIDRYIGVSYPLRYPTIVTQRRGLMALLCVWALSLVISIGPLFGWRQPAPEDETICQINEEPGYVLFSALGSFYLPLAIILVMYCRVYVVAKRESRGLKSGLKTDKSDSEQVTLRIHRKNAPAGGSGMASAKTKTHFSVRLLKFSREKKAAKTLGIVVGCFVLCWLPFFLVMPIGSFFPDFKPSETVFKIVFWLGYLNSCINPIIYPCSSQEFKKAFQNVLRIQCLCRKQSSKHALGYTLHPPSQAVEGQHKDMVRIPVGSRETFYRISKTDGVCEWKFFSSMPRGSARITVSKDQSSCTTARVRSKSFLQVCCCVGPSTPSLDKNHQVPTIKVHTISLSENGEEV
The assay can be described thus: Binding affinity determined by displacement of [3H]prazosin from alpha-1A adrenergic receptor.

In assay [6] the target is T6, Alpha-1D adrenergic receptor (Homo sapiens, UniProt P25100).
T6 sequence (P25100 whole entry): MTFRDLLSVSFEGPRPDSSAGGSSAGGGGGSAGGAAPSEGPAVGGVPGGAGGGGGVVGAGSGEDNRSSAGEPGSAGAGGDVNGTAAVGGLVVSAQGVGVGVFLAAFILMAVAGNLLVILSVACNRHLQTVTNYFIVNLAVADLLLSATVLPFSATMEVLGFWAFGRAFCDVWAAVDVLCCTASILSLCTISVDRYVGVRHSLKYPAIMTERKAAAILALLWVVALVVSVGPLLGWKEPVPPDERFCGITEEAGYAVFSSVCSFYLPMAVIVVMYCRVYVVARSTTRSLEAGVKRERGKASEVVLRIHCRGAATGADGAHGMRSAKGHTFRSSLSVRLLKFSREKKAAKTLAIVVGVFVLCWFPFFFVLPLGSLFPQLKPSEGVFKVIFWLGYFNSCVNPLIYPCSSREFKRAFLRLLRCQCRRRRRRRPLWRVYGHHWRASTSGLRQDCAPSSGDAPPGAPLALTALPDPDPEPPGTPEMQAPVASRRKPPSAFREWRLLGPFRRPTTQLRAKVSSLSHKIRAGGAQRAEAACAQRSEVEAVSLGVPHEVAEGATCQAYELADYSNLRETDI
The experiment in a line: Binding affinity determined by displacement of [3H]prazosin from alpha-1D adrenergic receptor. The method, boiled down: as §1

Assay [7] addresses Voltage-gated L-type calcium channel (Rattus norvegicus, UniProt P22002+Q02485+P27732). The assay can be described thus: Binding affinity at the L-type [Ca2+] channel from rat brain homogenate by [3H]nitrendipine displacement. The format is tissue-based.

On to `CO/C(O)=C1\C(C)=NC(C)=C(C(=O)NCCCCN2CCC(c3ccccc3)(c3ccccc3)CC2)C1c1ccc([N+](=O)[O-])cc1` (stereo not drawn), for which the Ki in assay [1] is 282 nM; in assay [2] it was 372 nM; in assay [3], 646 nM; in assay [4] it was 135 nM; in assay [5], 14.8 nM; in assay [6] it was 331 nM. Moreover, the “Log Ki” value in assay [7] is reported as under -6.

For the molecule `CC1=C(C(N)=O)C(c2ccc3c(c2)OCO3)C(C(=O)NCCCN2CCC(c3ccccc3)(c3ccccc3)CC2)=C(C)N1` (stereo not drawn), the Ki in assay [1] is 724 nM; in assay [2], 204 nM; in assay [3] it was 501 nM; in assay [4], 1170 nM; in assay [5], 8.71 nM; in assay [6], 1150 nM. The “Log Ki” value in assay [7] is under -6.

Regarding `CO/C(O)=C1\C(C)=NC(C)=C(C(=O)NCCCN2CCC(c3ccccc3)(c3ccccc3)CC2)C1c1ccc(C)cc1` (stereo not drawn), the Ki was 417 nM in assay [1]; 912 nM in assay [2]; 1290 nM in assay [3]; 269 nM in assay [4]; 1.38 nM in assay [5]; 316 nM in assay [6]. In assay [7], the “Log Ki” value was under -6.

With `CO/C(O)=C1\C(C)=NC(C)=C(C(=O)NCCCN2CCC(c3ccccc3)(c3ccccc3)CC2)C1c1ccc(Cl)c(Cl)c1` (stereo not drawn), the Ki in assay [1] was 158 nM; in assay [2], 1260 nM; in assay [3] it was 912 nM; in assay [4], 115 nM; in assay [5], 1.86 nM; in assay [6] it was 324 nM. In assay [7], the “Log Ki” value is under -6.

For the molecule `CC1=C(C#N)C(c2ccc([N+](=O)[O-])cc2)C(C(=O)NCCCN2CCC(c3ccccc3)(c3ccccc3)CC2)=C(C)N1` (stereo not drawn), the Ki was 479 nM in assay [1]; 832 nM in assay [2]; 631 nM in assay [3]; 166 nM in assay [4]; 56.2 nM in assay [5]; 437 nM in assay [6]. Further, in assay [7], the “Log Ki” value is reported as under -6.

In the case of `CC(=O)C1=C(C)NC(C)=C(C(=O)NCCCN2CCC(c3ccccc3)(c3ccccc3)CC2)C1c1ccc2c(c1)OCO2` (stereo not drawn), the Ki in assay [1] was 407 nM; in assay [2] it was 380 nM; in assay [3], 955 nM; in assay [4], 380 nM; in assay [5], 8.91 nM; in assay [6] it was 457 nM. The “Log Ki” value in assay [7] is recorded as under -6.

For the molecule `CO/C(O)=C1\C(C)=NC(C)=C(C(=O)NCCCN2CCC(c3ccccc3)CC2)C1c1ccc([N+](=O)[O-])cc1` (stereo not drawn), the Ki was 81.3 nM in assay [1]; 219 nM in assay [2]; 275 nM in assay [3]; 13.5 nM in assay [4]; 0.229 nM in assay [5]; 66.1 nM in assay [6]. Besides, the “Log Ki” value in assay [7] was under -6.

`CO/C(O)=C1\C(C)=NC(C)=C(C(=O)NCCCN2CCC(c3ccccc3)(c3ccccc3)CC2)C1c1ccc2c(c1)OCO2` (stereo not drawn): the Ki is 575 nM in assay [1]; 871 nM in assay [2]; 1120 nM in assay [3]; 224 nM in assay [4]; 1.12 nM in assay [5]; 302 nM in assay [6]. The “Log Ki” value in assay [7] is recorded as under -6.

As for `CO/C(O)=C1\C(C)=NC(C)=C(C(=O)NCCCN2CCC(c3ccccc3)(c3ccccc3)CC2)C1c1ccc2ccccc2c1` (stereo not drawn), the Ki is 631 nM in assay [1]; 891 nM in assay [2]; 1580 nM in assay [3]; 138 nM in assay [4]; 36.3 nM in assay [5]; 741 nM in assay [6]. For the same molecule, in assay [7], the “Log Ki” value was -6.43.
